Assay results reported in PubChem BioAssay.
Records with an inconclusive call do not appear.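 The calls were made as follows, unless noted: active = RAM network inhibition above 8.4% in each of two replicates, 3 SD over the compound average; inconclusive = above 8.4% inhibition in only one replicate; inactive = 8.4% inhibition or less in each replicate.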

Experiments:
[1] = OD615 S. cerevisiae growth inhibition, permissive medium, pilot counter-assay, permissive growth control for S. cerevisiae lifespan shortening project (AID 705;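 active = growth inhibition above 25% in both replicates, a cutoff set 3 SD above the mean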); conditions: OD615, 24 h, at 10 µM, hits give high values
Method in brief: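 System: Engineered DeaD yeast | Buffer or medium: SC raffinose/galactose permissive medium | Incubation: Cells pre-grown 4 h, then 24 h compound exposure, 30 °C humidified | Measured by: Absorbance (optical density) at 615 nm | Read-out: Reduction in yeast growth (OD615)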

[2] = Restrictive medium S. cerevisiae growth inhibition, OD615, pilot screen of yeast lifespan reduction project, restrictive growth control (AID 706;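 active = growth inhibition above a set limit, 3 SD over mean compound inhibition, in both replicates, cut at about 43% in these data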;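 also: modified DeaD lifespan yeast strain shifted to restrictive glucose medium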); conditions: OD615, 48 h, at 10 µM, hits give high values
Method in brief: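 Material: modified S. cerevisiae; Medium: glucose-based CSMM-D restrictive medium; Compound dosing: one concentration, 10 µM final, 0.25% DMSO; Incubation: 48 h compound exposure at 30 °C; Measured by: OD615.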

[3] = viability gain of MRP-1-high H69AR cells under doxorubicin, pilot screen, MRP-1 activator project, CellTiter-Glo, duplicate (AID 807;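 active = viability increase at or above a cutoff of the median across tested compounds plus 3 SD, cut at about 8.5% in these data, passing the limit was not always enough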;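 also: compound pretreatment 18-22 h then 72 h combined with doxorubicin; 0% = doxorubicin alone and 100% = vehicle without doxorubicin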); conditions: H69AR viability with doxorubicin, CellTiter-Glo luminescence; at 10 µM; hits give high values
[4] = growth suppression of beta-catenin knockout HCT116, pilot screen, human colon tumor cells (AID 823;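 active = cell viability at or below a set limit in both duplicate runs, the limit being the all-compound median minus 4 SD, cut at about 23% in these data, passing the limit was not always enough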;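 also: 0% = wells killed by 20 µM Hyamine and 100% = untreated DMSO cell wells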); conditions: CellTiter-Glo, 60 h, at 10 µM, hits give low values
[5] = growth suppression of PTEN-deleted HCT116, pilot screen, cell-based, HCT116 clonal line, CellTiter-Glo (AID 824;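 active = viability at or below 27.92% in each of two runs, the all-compound median minus 4 SD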;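 also: 0% = 20 µM Hyamine control and 100% = vehicle cell control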); conditions: 60 h, at 10 µM, hits give low values
[6] = inhibitors of the yeast RAM network, pilot screen, dse1pr::URA3 reporter, 5-FOA selection (AID 869;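 active = inhibition over a set limit, the all-compound mean plus 3 SD, in both replicate runs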;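 also: 0% = DMSO wells with no growth and 100% = 10 µM 1-NA-PP1 with full growth; RAM network block rescues cells from 5-FOA so hits raise OD615 growth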); conditions: S. cerevisiae dse1pr::URA3 5-FOA growth, OD615, 2 d; at 10 µM; hits give high values; strain carries analog-sensitive mutant Cbk1 kinase
[7] = RAM signaling pathway blockade in yeast – S. cerevisiae, Pdr1DBD-CYC8 efflux-inhibited sensitized strain, primary screen (AID 1298);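 also: 0% = DMSO untreated cells without growth and 100% = 10 µM 1-NA-PP1 full growth; higher means more yeast growth rescued from 5-FOA killing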; conditions: S. cerevisiae cbk1-as DSE1-URA3 strain, 5-FOA growth OD615, 2 d; at 50 µM; hits give high values

Cc1cnc(C(=O)OCC(=O)Nc2ccc(Cl)cc2)cn1
inactive: growth inhibition [1] -19% | growth inhibition [2] -21% | viability increase [3] -2.99% | viability [4] 101% | viability [5] 92.8% | inhibition [6] 3.85% | RAM network inhibition [7] 3.15%

CC(=O)CCc1c(C)c2cccc(C)c2[nH]c1=O
inactive: growth inhibition [1] 1.6% | growth inhibition [2] 1.5% | viability increase [3] -3.1% | viability [4] 93.4% | viability [5] 96.5% | inhibition [6] 2.75% | RAM network inhibition [7] 3.81%

C=CCOC(=O)C1=C(C)NC(=O)NC1c1ccc(Cl)cc1 (configuration not stated)
inactive: growth inhibition [1] -3.88% | growth inhibition [2] -3.15% | viability increase [3] 0.95% | viability [4] 102% | viability [5] 88.2% | inhibition [6] -0.115% | RAM network inhibition [7] 2.31%

CCN(CC)C(=O)CSc1ccccc1N
inactive: growth inhibition [1] -16.2% | growth inhibition [2] -9.23% | viability increase [3] -1.98% | viability [4] 89.5% | viability [5] 94.4% | inhibition [6] 0.885% | RAM network inhibition [7] 5.73%

O=C(NC1CCCC1)C1C2C=CC3(CN(Cc4cccs4)C(=O)C13)O2 (configuration not stated)
inactive: growth inhibition [1] -17.8% | growth inhibition [2] -17.1% | viability increase [3] -1.96% | viability [4] 94.8% | viability [5] 101% | inhibition [6] 0.615% | RAM network inhibition [7] 5%

CCOC(=O)c1cc(-c2ccc(C)cc2)n(CC(=O)NCc2ccco2)c1C
inactive: growth inhibition [1] 12.1% | growth inhibition [2] -7.09% | viability increase [3] -5.81% | viability [4] 74.6% | viability [5] 77.5% | inhibition [6] 3.1% | RAM network inhibition [7] 5.82%

Cn1nnnc1P(=O)(c1ccccc1)c1ccccc1
inactive: growth inhibition [1] 0.165% | growth inhibition [2] 0.5% | viability increase [3] 0.85% | viability [4] 103% | viability [5] 102% | inhibition [6] 0.995% | RAM network inhibition [7] 1.32%

CC(=O)C1=C(O)C(=O)N(CC(=O)O)C1c1ccccc1Cl (configuration not stated)
inactive: growth inhibition [1] 0.915% | growth inhibition [2] 9.59% | viability increase [3] -0.3% | viability [4] 104% | viability [5] 104% | inhibition [6] 2.28% | RAM network inhibition [7] 2.43%

COC(=O)c1c(NC(=O)CSc2nnnn2-c2ccccc2)sc2c1CCC(C)C2 (configuration not stated)
inactive: growth inhibition [1] -21.3% | growth inhibition [2] -21.2% | viability increase [3] -1.07% | viability [4] 84.4% | viability [5] 78.3% | inhibition [6] 2.46% | RAM network inhibition [7] 10.1%

CC(=O)N1CCN(CCN=CC2=C(O)CC(c3ccc(Cl)cc3)CC2=O)CC1 (configuration not stated)
inactive: growth inhibition [1] -8.45% | growth inhibition [2] -3.19% | viability increase [3] 1.98% | viability [4] 99.2% | viability [5] 101% | inhibition [6] 1.2% | RAM network inhibition [7] -0.17%

COc1ccc(C2C3=C(CC(C)(C)CC3=O)Nc3c2c(=O)[nH]c(=O)n3Cc2ccccc2)cc1 (configuration not stated)
inactive: growth inhibition [1] -7% | growth inhibition [2] 6.84% | viability increase [3] -2.53% | viability [4] 89.5% | viability [5] 74.5% | inhibition [6] 1.65% | RAM network inhibition [7] 6.38%

Cn1c(Cn2c(=O)sc3ccccc32)nnc1SCC(=O)N1CCCc2ccccc21
inactive: growth inhibition [1] -4.97% | growth inhibition [2] 0.455% | viability increase [3] -3.71% | viability [4] 96.5% | viability [5] 95.1% | inhibition [6] 1.82% | RAM network inhibition [7] 6.16%

CCOc1ccc(C2CC(=O)NC(SCC(=O)OC)=C2C#N)cc1 (configuration not stated)
inactive: growth inhibition [1] 3.64% | growth inhibition [2] 6.22% | viability increase [3] 2.65% | viability [4] 102% | viability [5] 105% | inhibition [6] 1.87% | RAM network inhibition [7] 1.2%

NS(=O)(=O)c1ccc(CNC(=O)NC2(c3ccccc3)CC2)cc1
inactive: growth inhibition [1] -14.6% | growth inhibition [2] -6.6% | viability increase [3] -2.9% | viability [4] 102% | viability [5] 87.2% | inhibition [6] 1.08% | RAM network inhibition [7] 3.05%

COc1ccc(C2C(C(=O)Nc3cccc(C)n3)c3ccccc3C(=O)N2C)cc1 (configuration not stated)
inactive: growth inhibition [1] -11.3% | growth inhibition [2] -6.23% | viability increase [3] -0.69% | viability [4] 101% | viability [5] 93.9% | inhibition [6] 1.39% | RAM network inhibition [7] 2.93%

CC(C)N1CCc2c(sc(NC(=O)c3ccc(S(=O)(=O)N4CCOCC4)cc3)c2C(N)=O)C1
inactive: growth inhibition [1] -2.23% | growth inhibition [2] -11.5% | viability increase [3] -3.25% | viability [4] 92.6% | viability [5] 88.7% | inhibition [6] 2.21% | RAM network inhibition [7] 1.28%

COc1cccc(-n2c(Cc3cc(=O)[nH]c(=O)[nH]3)nnc2SCC(=O)NC2CCCCC2)c1
inactive: growth inhibition [1] -4.46% | growth inhibition [2] -1.15% | viability increase [3] -1.6% | viability [4] 100% | viability [5] 101% | inhibition [6] 1.86% | RAM network inhibition [7] 3.48%

O=C(NCCCNC(=O)c1cccs1)c1cccs1
inactive: growth inhibition [1] 3.77% | growth inhibition [2] -0.395% | viability increase [3] 0% | viability [4] 96.6% | viability [5] 108% | inhibition [6] 1.09% | RAM network inhibition [7] 5.26%

CCC(=O)c1ccc(OCC(O)CN2C(=O)NC(C)(C)C2=O)cc1 (configuration not stated)
inactive: growth inhibition [1] -3.58% | growth inhibition [2] -3.1% | viability increase [3] -0.53% | viability [4] 100% | viability [5] 92.8% | inhibition [6] 1.6% | RAM network inhibition [7] 1.09%

Cn1c(NCCO)nc2c(c1=O)C1(CCCCC1)Cc1ccccc1-2
inactive: growth inhibition [1] -13.2% | growth inhibition [2] -9.4% | viability increase [3] -2.31% | viability [4] 84% | viability [5] 76% | inhibition [6] 2.31% | RAM network inhibition [7] 5%

CC(C)(C)NC(=O)CSc1nccn1Cc1ccccc1
inactive: growth inhibition [1] -11.7% | growth inhibition [2] -5.1% | viability increase [3] -1.52% | viability [4] 95.9% | viability [5] 93% | inhibition [6] 1.66% | RAM network inhibition [7] 4.82%

O=C1Nc2ccc(S(=O)(=O)N3CCCCCC3)c3cccc1c23
inactive: growth inhibition [1] -0.465% | growth inhibition [2] -4.72% | viability increase [3] -2.03% | viability [4] 95.2% | viability [5] 86.2% | inhibition [6] 1.57% | RAM network inhibition [7] 0.81%

Brc1cnc(N2CCCC2)nc1N1CCCCC1
inactive: growth inhibition [1] -5.12% | growth inhibition [2] 2.11% | viability increase [3] -2.63% | viability [4] 86.2% | viability [5] 84.4% | inhibition [6] 2.09% | RAM network inhibition [7] 0%

O=C(c1ccco1)N1CCN(c2ncccn2)CC1
inactive: growth inhibition [1] -12.9% | growth inhibition [2] -5.72% | viability increase [3] -1.88% | viability [4] 98.9% | viability [5] 96.3% | inhibition [6] 2.97% | RAM network inhibition [7] -0.22%

CC(=O)C1(O)C(C)CC2C3CCC4CC(O)CCC4(C)C3=CCC21C (configuration not stated)
inactive: growth inhibition [1] -8.11% | growth inhibition [2] -5.04% | viability increase [3] -1.36% | viability [4] 97.2% | viability [5] 90.2% | inhibition [6] 0.305% | RAM network inhibition [7] 9.58%

COc1cc(NC(=O)C2CCCC2)c(OC)cc1Cl
inactive: growth inhibition [1] -8.4% | growth inhibition [2] -12% | viability increase [3] -3.09% | viability [4] 81.9% | viability [5] 78.4% | inhibition [6] 1.02% | RAM network inhibition [7] -0.72%

Cn1cccc1Cc1nnc(SCC(=O)Nc2ccc3c(c2)OCO3)n1-c1ccc(F)cc1
inactive: growth inhibition [1] 8.39% | growth inhibition [2] 14.1% | viability increase [3] -1.95% | viability [4] 90.4% | viability [5] 91.3% | inhibition [6] 1.56% | RAM network inhibition [7] 8.29%

CCN1CCN(C(C(=O)NC2CCCC2)c2ccc(Cl)cc2)CC1 (configuration not stated)
inactive: growth inhibition [1] -14.8% | growth inhibition [2] 0.47% | viability increase [3] -4.44% | viability [4] 93.9% | viability [5] 93.1% | inhibition [6] 1.02% | RAM network inhibition [7] 3.71%

Cn1nc(-c2ccc(Cl)cc2)c2cc(C(=O)N3CCN(c4ccccc4)CC3)sc21
inactive: growth inhibition [1] -0.325% | growth inhibition [2] -3.28% | viability increase [3] -5.26% | viability [4] 71.2% | viability [5] 72.2% | inhibition [6] 3.44% | RAM network inhibition [7] 5.19%

C=CCn1c(CCCNC(=O)C(C)(C)C)nc2ccccc21
inactive: growth inhibition [1] -10.7% | growth inhibition [2] -20.9% | viability increase [3] -1.33% | viability [4] 99.7% | viability [5] 96.1% | inhibition [6] 0.295% | RAM network inhibition [7] 5.54%

Cc1ccc(Cn2c3ccccc3c3cn[nH]c(=O)c32)cc1
inactive: growth inhibition [1] -15.7% | growth inhibition [2] -24.6% | viability increase [3] -3.48% | viability [4] 101% | viability [5] 91.1% | inhibition [6] 2.17% | RAM network inhibition [7] 3.88%

COc1ccc(S(=O)(=O)N2CC(C)N(S(=O)(=O)c3ccc(OC)cc3)CC2C)cc1 (configuration not stated)
inactive: growth inhibition [1] -4.74% | growth inhibition [2] 0.035% | viability increase [3] -2.77% | viability [4] 93.2% | viability [5] 102% | inhibition [6] 1.73% | RAM network inhibition [7] 5.94%

O=C(Nc1nccs1)C12CC3CC(C1)CC(C(=O)Nc1nccs1)(C3)C2
inactive: growth inhibition [1] 1.86% | growth inhibition [2] 28.3% | viability increase [3] -2.85% | viability [4] 75.3% | viability [5] 78.7% | inhibition [6] 1.25% | RAM network inhibition [7] 2.5%

CCOC(=O)C1=C(C)NC(C)=C(C(=O)OCC)C1C(=O)O
inactive: growth inhibition [1] -3.05% | growth inhibition [2] -4.22% | viability increase [3] -3.51% | viability [4] 93.5% | viability [5] 90% | inhibition [6] 0.265% | RAM network inhibition [7] 1.53%

O=C(Nc1ccccc1)OCC1CCCN2CCCCC12 (configuration not stated)
inactive: growth inhibition [1] -12.9% | growth inhibition [2] -13.1% | viability increase [3] -0.94% | viability [4] 95.7% | viability [5] 97.4% | inhibition [6] 0.69% | RAM network inhibition [7] 3.65%

CCOC(=O)C1CCN(C(=O)C2CCN(S(=O)(=O)c3cccc4cccnc34)CC2)CC1
inactive: growth inhibition [1] 4.06% | growth inhibition [2] 3.42% | viability increase [3] -1.75% | viability [4] 102% | viability [5] 97.6% | inhibition [6] 0.585% | RAM network inhibition [7] 1.1%
